Measurements of several laboratories.
Lines come from different studies, so protocols differ.
Target: Serine/threonine-protein kinase Sgk2 (SGK2, Homo sapiens, UniProt Q9HBY8)
Sequence (Q9HBY8 1-367, as in one of the studies): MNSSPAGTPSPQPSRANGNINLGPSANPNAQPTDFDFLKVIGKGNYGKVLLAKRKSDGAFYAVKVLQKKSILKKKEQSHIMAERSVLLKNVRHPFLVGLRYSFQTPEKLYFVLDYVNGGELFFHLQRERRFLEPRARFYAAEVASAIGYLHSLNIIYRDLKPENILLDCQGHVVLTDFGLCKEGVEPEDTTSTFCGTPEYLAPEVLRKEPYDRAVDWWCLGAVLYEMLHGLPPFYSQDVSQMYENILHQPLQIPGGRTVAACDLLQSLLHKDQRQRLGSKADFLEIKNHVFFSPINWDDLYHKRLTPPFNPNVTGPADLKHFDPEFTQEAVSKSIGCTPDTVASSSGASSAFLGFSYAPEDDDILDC

| SMILES | test | conditions | remaining binding |
| --- | --- | --- | --- |
| Cc1cnc(Nc2ccc(C(=O)N3CCC(N4CCCC4)CC3)cc2)nc1-c1cc2ccccc2s1 | binding, competition with immobilised ligand | 1 µM | 29% |
| COc1ccc2c(c1)O[C@H](c1ccc(OC)c(OC)c1)C[C@@H]2NC(=O)C1(c2ccc3c(c2)OC(F)(F)O3)CC1 | cell-free assay, competition with immobilised ligand | 1 µM | 100% |
| F[C@@H]1CCN(c2nccc(-c3cnn4ncccc34)n2)C1 | binding | 1 µM | 92% |
| O=C(c1ccc(Nc2ncc(Cl)c(-c3cc4ccccc4s3)n2)cc1)N1CCC(N2CCCC2)CC1 | binding, competition with immobilised ligand | 1 µM | 48% |
| Cn1cc(Cl)c2c(Oc3c(F)cc(Nc4cc(Cl)nc(N)n4)cc3F)ccnc21 | cell-free assay, competition with immobilised ligand | 0.1 µM | 86% |
| O=C(NCCCN1CCOCC1)c1ccc(Nc2nccc(-c3cc4ccccc4s3)n2)cc1 | binding, competition with immobilised ligand | 1 µM | 55% |
| N[C@@H]1CCN(c2nccc(-c3cnn4ncccc34)n2)C1 | binding | 1 µM | 100% |
| C[C@@H](c1ccc(-n2cnc3c(N)ncnc32)cc1)N1CCc2nn(C)c(Cc3ccccc3)c2C1=O | binding, competition with immobilised ligand | 0.1 µM | 48% |
| CC1=C(C#N)[C@@H](c2ccc3[nH]nc(C)c3c2)C(C#N)=C(c2ccc(Cl)cc2)N1 | cell-free assay, competition with immobilised ligand | 1 µM | 100% |
| O=C(NCC1CCOCC1)c1n[nH]cc1NC(=O)c1c(F)cccc1F | binding, competition with immobilised ligand | 1 µM | 94% |
| C[C@@H]1CCN(c2nccc(-c3cnn4ncccc34)n2)C1 | binding | 1 µM | 81% |
| COc1ncc2cc3ccccc3nc2c1C#N | cell-free assay, competition with immobilised ligand | 5 µM | 98% |
| CN(C)c1nccc(-c2cnn3ncccc23)n1 | binding | 1 µM | 75% |
| Cc1cc(C)c(-n2ccn3nc(-c4cccnc4)cc23)cc1NC(=O)c1cc(C#N)cc(S(F)(F)(F)(F)F)c1 | cell-free assay, competition with immobilised ligand | 0.1 µM | 100% |
| C=CC(=O)N1CCC(C(=O)NCC(=O)N2CCN(c3nc(-c4cnc(N)nc4C(F)F)nc(N4CCOCC4)n3)CC2)CC1 | binding, competition with immobilised ligand | 1 µM | 86% |
| COc1cnc(Nc2cccc(S(N)(=O)=O)c2)nc1N1CCN(c2ccccc2)CC1 | binding, competition with immobilised ligand | 1 µM | 82% |
| CCOC(=O)c1cc2cc(-c3cc(C(=O)NCc4ccc(C(=O)O)cc4)nn3C)ccc2[nH]1 | cell-free assay, competition with immobilised ligand | 0.1 µM | 100% |
| CN(C)c1nccc(-c2cnc3ncccn23)n1 | binding | 1 µM | 81% |
| Cc1nc(N2CC[C@@H](O)C2)ncc1-c1cc(C(F)(F)F)cc2[nH]ncc12 | binding, competition with immobilised ligand | 1 µM | 88% |
| CN(c1nccc(-c2cnn3ncccc23)n1)C1CC1 | binding | 1 µM | 86% |
